Assay results reported in ChEMBL document CHEMBL1121744, “Synthesis and antihypertensive activity of a series of 8-substituted 1-oxa-3,8-diazaspiro[4.5]decan-2-ones” (J Med Chem, 1981).
Values joined by “and” are separate entries in the source; they are usually repeats but may differ in a detail not shown here. Equal values may be shown once. Active and inactive are the calls of the source. No cut-off for these calls is given here.

Experiments:
[1] = (§1) Distribution coefficient between 1-Octanol and phosphate buffer at pH7.4; type: physicochemical; settings: 1-octanol/phosphate buffer, pH 7.4
Canis familiaris [2] = experiment: Percent inhibition of the pressor responses to 0.75 ug/kg iv norepinephrine in pentobarbital-anesthetized dogs for a dose of 0.1 mg/kg; type: functional; settings: Canis lupus familiaris
Outline: (§2)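 Pentobarbital-anesthetized dogs (35 mg/kg iv) with femoral arterial pressure recording. Epinephrine (1 μg/kg), norepinephrine (0.75 μg/kg) and phenylephrine (7.5 μg/kg) iv challenges were given about every 10 min before and after rising iv test doses, which were spaced 90 min apart. Value is % inhibition of the pressor response.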

Canis familiaris [3] = experiment: Percent inhibition of the pressor responses to 0.75 ug/kg iv norepinephrine in pentobarbital-anesthetized dogs for a dose of 1 mg/kg; type: functional; settings: Canis lupus familiaris; outline: as §2
Canis familiaris [4] = experiment: Percent inhibition of the pressor responses to 1 ug/kg iv Epinephrine in pentobarbital-anesthetized dogs for a dose of 0.1 mg/kg; type: functional; settings: Canis lupus familiaris; outline: as §2
Canis familiaris [5] = experiment: Percent inhibition of the pressor responses to 1 ug/kg iv Epinephrine in pentobarbital-anesthetized dogs for a dose of 10 mg/kg; type: functional; settings: Canis lupus familiaris; outline: as §2
Canis familiaris [6] = experiment: Change in mean arterial pressure in anesthetized dogs for a dose of 0.1 mg/kg; type: functional, Canis lupus familiaris, Artery
Outline: (§3)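 Dogs anesthetized with sodium pentobarbital (35 mg/kg iv), femoral artery cannulated for pressure, ECG-triggered heart rate, femoral vein for dosing. Rising iv doses were given 90 min apart, and each dose is the full dose, not cumulative. Value is the maximal mean arterial pressure change 10–15 min after each dose, two dogs per compound, ±3 mmHg. Saline served as control.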

Canis familiaris [7] = experiment: Change in mean arterial pressure in anesthetized dogs for a dose of 1 mg/kg; type: functional, Canis lupus familiaris, Artery; outline: as §3
Canis familiaris [8] = experiment: Change in mean arterial pressure in anesthetized dogs for a dose of 10 mg/kg; type: functional, Canis lupus familiaris, Artery; outline: as §3
Canis familiaris [9] = experiment: Percent inhibition of the pressor responses to 1 ug/kg iv Epinephrine in pentobarbital-anesthetized dogs for a dose of 1 mg/kg; type: functional; settings: Canis lupus familiaris; outline: as §2
Canis familiaris [10] = experiment: Percent inhibition of the pressor responses to 7.5 ug/kg iv phenylephrine in pentobarbital-anesthetized dogs for a dose of 1 mg/kg; type: functional; settings: Canis lupus familiaris; outline: as §2
Canis familiaris [11] = experiment: Percent inhibition of the pressor responses to 7.5 ug/kg iv phenylephrine in pentobarbital-anesthetized dogs for a dose of 10 mg/kg; type: functional; settings: Canis lupus familiaris; outline: as §2
Rattus norvegicus [12] = experiment: Antihypertensive activity as percentage fall in systolic blood pressure in spontaneously hypertensive rats after a period of 1 hr for a dose of 50 mg/kg; type: functional, Artery
Outline: (§4)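 Male Okamoto-Aoki SHR, trained, in groups of four matched for mean systolic pressure; one group per run received water vehicle. Oral dosing in water (0.1 mL per 10 g) on two consecutive mornings. After the day-2 dose, rats were restrained at 30.0 ± 1.0 °C. Systolic pressure was read by tail cuff (inflated to 300 mmHg, first pulse) at 1–4 h. % fall is versus the untreated control group, by 1-tail t test (p ≤ 0.05).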

Rattus norvegicus [13] = experiment: Percentage fall in systolic blood pressure in spontaneously hypertensive rats after 2 hr following 50 mg/kg p.o.; type: functional, Artery; settings: route oral, 50 mg/kg; outline: as §4
Rattus norvegicus [14] = experiment: Percentage fall in systolic blood pressure in spontaneously hypertensive rats after 3 h following 50 mg/kg p.o.; type: functional, Artery; settings: route oral; outline: as §4
Canis familiaris [15] = experiment: Percent inhibition of the pressor responses to 7.5 ug/kg iv phenylephrine in pentobarbital-anesthetized dogs for a dose of 0.1 mg/kg; type: functional; settings: Canis lupus familiaris; outline: as §2
Rattus norvegicus [16] = experiment: Antihypertensive activity as percentage fall in systolic blood pressure in spontaneously hypertensive rats after a period of 3 hr for a dose of 25 mg/kg po.; NS=Not significant; type: functional, organism-based; set-up: dose 25 mg/kg; settings: Artery; outline: as §4
Rattus norvegicus [17] = experiment: Antihypertensive activity as percentage fall in systolic blood pressure in spontaneously hypertensive rats after a period of 4 hr for a dose of 25 mg/kg po.; NS=Not significant; type: functional, organism-based; set-up: dose 25 mg/kg; settings: Artery; outline: as §4
Rattus norvegicus [18] = experiment: Antihypertensive activity as percentage fall in systolic blood pressure in spontaneously hypertensive rats after a period of 4 hr for a dose of 50 mg/kg po; type: functional, Artery; outline: as §4
Rattus norvegicus [19] = experiment: Antihypertensive activity as percentage fall in systolic blood pressure in spontaneously hypertensive rats after a period of 2 hr for a dose of 25 mg/kg po.; NS=Not significant; type: functional, organism-based; set-up: dose 25 mg/kg; settings: Artery; outline: as §4
Rattus norvegicus [20] = experiment: Antihypertensive activity as percentage fall in systolic blood pressure in spontaneously hypertensive rats after a period of 2 hr for a dose of 50 mg/kg; type: functional, organism-based; set-up: dose 50 mg/kg; settings: Artery; outline: as §4
[21] = as §1; type: physicochemical; settings: 1-octanol/phosphate buffer, pH 7.4; remark: listed apart in the source
Outline: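 Octanol/buffer distribution measured at pH 7.4 in phosphate with sodium chloride. Either HPLC (0.004 M) or shake flask.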

Rattus norvegicus [22] = experiment: The antihypertensive activity as percentage fall in systolic blood pressure in spontaneously hypertensive rats after a period of 2 hr for a dose of 75 mg/kg po; NS=Not significant; type: functional, organism-based; set-up: dose 75 mg/kg; settings: Artery
Outline: (§5)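 Male Okamoto-Aoki SHR, trained, in groups of four matched for systolic pressure, with a concurrent vehicle control group. Oral dosing on two consecutive mornings, in water as solution or suspension at 0.1 mL/10 g. On day 2 rats were restrained at 30.0 ± 1.0 °C. Tail-cuff systolic pressure, four traces per rat, read at each hour. Per cent fall versus control; 1-tail t test, p ≤ 0.05.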

Rattus norvegicus [23] = experiment: The antihypertensive activity as percentage fall in systolic blood pressure in spontaneously hypertensive rats after a period of 3 hr for a dose of 75 mg/kg po; NS=Not significant; type: functional, organism-based; set-up: dose 75 mg/kg; settings: Artery; outline: as §5
Rattus norvegicus [24] = experiment: The antihypertensive activity as percentage fall in systolic blood pressure in spontaneously hypertensive rats after a period of 4 hr for a dose of 75 mg/kg po; NS=Not significant; type: functional, organism-based; set-up: dose 75 mg/kg; settings: Artery; outline: as §5
Rattus norvegicus [25] = experiment: The antihypertensive activity as percentage fall in systolic blood pressure in spontaneously hypertensive rats after a period of 1 hr for a dose of 50 mg/kg po
Rattus norvegicus [26] = experiment: Antihypertensive activity as percentage fall in systolic blood pressure in spontaneously hypertensive rats after a period of 3 hr for a dose of 12.5 mg/kg po; type: functional, Artery; outline: as §4
Rattus norvegicus [27] = experiment: Antihypertensive activity as percentage fall in systolic blood pressure in spontaneously hypertensive rats after a period of 4 hr for a dose of 12.5 mg/kg po; type: functional, Artery; outline: as §4
Rattus norvegicus [28] = experiment: Antihypertensive activity as percentage fall in systolic blood pressure in spontaneously hypertensive rats after a period of 1 hr for a dose of 12.5 mg/kg po; type: functional, Artery; outline: as §4
Rattus norvegicus [29] = experiment: Antihypertensive activity as percentage fall in systolic blood pressure in spontaneously hypertensive rats after a period of 2 hr for a dose of 12.5 mg/kg po; type: functional, Artery; outline: as §4

O=C(NC1CCN(CCc2c[nH]c3ccccc23)CC1)c1ccccc1 [INDORAMIN]
logD [1]: 2.13 | inhibition in vivo at 0.1 mg/kg (Canis familiaris [2]): 21% | inhibition in vivo at 1 mg/kg (Canis familiaris [3]): 23% | inhibition in vivo at 0.1 mg/kg (Canis familiaris [4]): 74% | inhibition in vivo at 10 mg/kg (Canis familiaris [5]): > 100% | MAP (Canis familiaris [6]): -5 mmHg | MAP (Canis familiaris [7]): -28 mmHg | MAP (Canis familiaris [8]): -38 mmHg | inhibition in vivo at 1 mg/kg (Canis familiaris [9]): 92% | inhibition in vivo at 1 mg/kg (Canis familiaris [10]): 83% | inhibition in vivo at 10 mg/kg (Canis familiaris [11]): 93% | Decrease in blood pressure (Rattus norvegicus [12]): 33% | Decrease in blood pressure (Rattus norvegicus [13]): 20% and 11% | Decrease in blood pressure (Rattus norvegicus [14]): 13% | inhibition in vivo at 0.1 mg/kg (Canis familiaris [15]): 65%

COc1ccccc1OCC(O)CN1CCC2(CC1)CN(C)C(=O)O2 (stereo not given)
logD [1]: 0.96 | Decrease in blood pressure (Rattus norvegicus [16]): inactive | Decrease in blood pressure (Rattus norvegicus [17]): inactive | Decrease in blood pressure (Rattus norvegicus [18]): 9% | Decrease in blood pressure (Rattus norvegicus [12]): 15% | Decrease in blood pressure (Rattus norvegicus [19]): inactive | Decrease in blood pressure (Rattus norvegicus [20]): Not significant | Decrease in blood pressure (Rattus norvegicus [14]; 50 mg/kg): 19% and 7%

O=C1NC(Cc2ccccc2)C2(CCN(CCc3c[nH]c4ccccc34)CC2)O1 (stereo not given)
logD [21]: 2.68 | Decrease in blood pressure (Rattus norvegicus [22]): inactive | Decrease in blood pressure (Rattus norvegicus [23]): inactive | Decrease in blood pressure (Rattus norvegicus [24]): inactive | Decrease in blood pressure (Rattus norvegicus [25]): 13%

CCC1NC(=O)OC12CCN(CC1COc3ccccc3O1)CC2 (stereo not given)
Decrease in blood pressure (Rattus norvegicus [26]): -13% | Decrease in blood pressure (Rattus norvegicus [27]): -11% | Decrease in blood pressure (Rattus norvegicus [28]): 22% | Decrease in blood pressure (Rattus norvegicus [12]): 51% | Decrease in blood pressure (Rattus norvegicus [29]): 14% | Decrease in blood pressure (Rattus norvegicus [13]): 54% and 42% | Decrease in blood pressure (Rattus norvegicus [14]): 42%
